Test results taken from ChEMBL document CHEMBL1135681, “Syntheses and structure-activity relationships of nonnatural beta-C-nucleoside 5'-triphosphates bearing an aromatic nucleobase with phenolic hydroxy groups: inhibitory activities against DNA polymerases” (J Med Chem, 2002).
pIC50: −log10 of the molar value.

Columns and labels:
[1] = target: Pyrobest DNA polymerase (Pyrococcus sp.); test: Inhibitory activity against Pyrobest DNA polymerase.
Nucleic Acid [2] = test: Inhibitory activity against Pfu DNA polymerase.; assay type: nucleic-acid assay, Pyrococcus furiosus
Method in brief: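 Native Pfu polymerase (Pyrococcus furiosus) in native Pfu buffer, 2 mM Mg2+, 0.2 mM each dNTP, with various concentrations of nonnatural triphosphate. Cycling: 95 °C 5 min; 30 cycles of 95 °C 30 s, 50 °C 30 s, 72 °C 60 s; final 72 °C 5 min. PCR bands quantified by phosphorimager; IC50 at 50% inhibition; average of two independent runs.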

Nucleic Acid [3] = test: Inhibitory activity against Z-Taq DNA polymerase; assay type: nucleic-acid assay, Thermus aquaticus
Method in brief: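 Z-Taq amplification in 1× Z-Taq buffer, 3 mM Mg2+, 0.2 mM each dNTP, with various nonnatural triphosphate concentrations. Cycling: 95 °C 5 min; 25 cycles of 95 °C 30 s, 50 °C 30 s, 72 °C 30 s; final 72 °C 5 min. Phosphorimager quantitation of product bands; IC50 as 50% inhibition concentration; mean of two independent experiments.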

Nucleic Acid [4] = test: Inhibitory activity against LA-Taq DNA polymerase; assay type: nucleic-acid assay, Thermus aquaticus
Method in brief: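 LA-Taq PCR in 1× LA-Taq buffer with 2.5 mM Mg2+ and 0.2 mM each dNTP, plus graded levels of nonnatural triphosphate. Cycling: 95 °C 5 min; 30 cycles of 95 °C 30 s, 50 °C 30 s, 72 °C 60 s; final 72 °C 5 min. Amplified bands measured by phosphorimager; concentration for 50% inhibition determined; two independent experiments averaged.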

[5] = Inhibitory activity against Ex Taq DNA polymerase; assay type: nucleic-acid assay, Thermus aquaticus
Method in brief: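 PCR inhibition assay in 1× Ex Taq buffer, 2 mM Mg2+, 0.2 mM each dNTP, with various concentrations of nonnatural triphosphate added. Cycling: 95 °C 5 min; 30 cycles of 95 °C 30 s, 50 °C 30 s, 72 °C 60 s; final 72 °C 5 min. Product bands quantified by phosphorimager; IC50 taken as concentration giving 50% inhibition of amplification; mean of two independent experiments.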

Structure (SMILES) | pIC50 [1] | pIC50 (Nucleic Acid [2]) | pIC50 (Nucleic Acid [3]) | pIC50 (Nucleic Acid [4]) | pIC50 [5]
O=P(O)(O)OP(=O)(O)OP(=O)(O)OCC1O[C@@H](c2ccccc2O)CC1O (stereo not given in full) | 2.85 | 3.10 | 2.51 | 2.62 | 2.77
O=P(O)(O)OP(=O)(O)OP(=O)(O)OCC1O[C@@H](c2ccccc2)CC1O (stereo not given in full) | < 1.80 | < 1.80 | < 1.80 | < 1.80 | < 1.80
O=P(O)(O)OP(=O)(O)OP(=O)(O)OCC1O[C@@H](c2ccc(O)c(O)c2)CC1O (stereo not given in full) | 3.30 | 3.70 | 3.52 | 3.15 | 4.52
O=P(O)(O)OP(=O)(O)OP(=O)(O)OCC1O[C@@H](c2cccc(O)c2)CC1O (stereo not given in full) | 2.57 | 3.05 | 2.21 | 2.51 | 2.72
O=P(O)(O)OP(=O)(O)OP(=O)(O)OCC1O[C@@H](c2ccc(O)cc2)CC1O (stereo not given in full) | 2.82 | 3.05 | 2.43 | 2.43 | 2.80
